# This is a sample that favours compounds with a hit; in the whole collection about 2.7% have one here.
# PAFAH1B3 inh = PAFAH1B3 enzyme inhibitors, primary screen, biochemical, fluorescence polarization, human. 0.28% of 340,000 active. recombinant PAFAH1B3, FP-rhodamine probe. Platelet-activating factor acetylhydrolase IB subunit alpha1 (Homo sapiens), Q15102. inhibition, % at 3.39 µM;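 active = inhibition above the screen-wide average of all tested compounds plus 3 SD, cut at about 25% in these data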;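 also: 0% = enzyme with DMSO only and 100% = wells lacking PAFAH1B3 protein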
# Target sequence (Q15102 whole entry, looked up): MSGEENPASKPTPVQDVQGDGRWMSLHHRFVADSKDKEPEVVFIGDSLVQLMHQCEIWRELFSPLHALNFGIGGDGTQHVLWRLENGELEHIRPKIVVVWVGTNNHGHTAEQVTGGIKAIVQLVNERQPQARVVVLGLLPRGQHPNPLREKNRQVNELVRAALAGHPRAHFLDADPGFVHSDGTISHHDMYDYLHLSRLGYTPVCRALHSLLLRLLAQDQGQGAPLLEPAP
# PAFAH2 inh = PAFAH2 enzyme inhibitors, primary screen, biochemical, fluorescence polarization, human | Platelet-activating factor acetylhydrolase 2, cytoplasmic (Homo sapiens), Q99487 | recombinant PAFAH2, FP-rhodamine activity probe | inhibition, % at 3.39 µM | 0.99% of 340,000 active;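 active = inhibition above the mean over all tested compounds plus 3 SD, cut at about 30% in these data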;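 also: inhibitors block probe labeling of enzyme so polarization drops; 0% = enzyme with DMSO and 100% = wells lacking PAFAH2 protein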
# pPAFAH FP inh = pPAFAH enzyme inhibitors, primary screen, biochemical, fluorescence polarization, human. inhibition, % at 3.39 µM. 1.5% of 330,000 active. Platelet-activating factor acetylhydrolase (Homo sapiens), Q13093. AID 463082, 2010. recombinant pPAFAH, FP-rhodamine probe fluorescence polarization;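 active = inhibition above the mean inhibition across the screen plus 3 SD, cut at about 25% in these data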;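 also: inhibitors block binding of the rhodamine activity-based probe so polarization drops; 0% = enzyme with DMSO and 100% = wells lacking pPAFAH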
# Target sequence (Q13093 whole entry, looked up): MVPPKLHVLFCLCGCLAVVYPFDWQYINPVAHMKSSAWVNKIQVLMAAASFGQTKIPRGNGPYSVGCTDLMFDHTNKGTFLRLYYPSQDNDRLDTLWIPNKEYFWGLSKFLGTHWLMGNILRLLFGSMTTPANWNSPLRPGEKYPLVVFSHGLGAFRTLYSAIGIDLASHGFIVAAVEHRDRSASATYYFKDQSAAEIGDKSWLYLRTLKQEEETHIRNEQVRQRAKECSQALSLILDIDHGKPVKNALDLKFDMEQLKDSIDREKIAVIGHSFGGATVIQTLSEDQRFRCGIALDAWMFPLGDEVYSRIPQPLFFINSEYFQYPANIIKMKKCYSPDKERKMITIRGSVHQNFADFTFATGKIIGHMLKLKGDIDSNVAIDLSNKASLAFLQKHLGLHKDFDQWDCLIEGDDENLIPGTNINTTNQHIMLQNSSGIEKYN
# ARFGAP1 inh = inhibitors of rat ARFGAP1 GAP activity, primary screen, biochemical, fluorescence polarization, GDP tracer; ADP-ribosylation factor GTPase-activating protein 1 (Rattus norvegicus), Q62848; Arfgap1-stimulated ARF1 GTP hydrolysis, GDP FP detection; inhibition, % at 16.5 µM; 0.26% of 360,000 active;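 active = inhibition above a per-plate limit, mean inhibition of low control wells plus 3 SD, cut at about 25% in these data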;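 also: 0% = DMSO wells with enzyme and 100% = wells lacking Arfgap1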
#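 System: truncated rat Arfgap1 GAP domain / Benchmarks: high control wells lacking Arfgap1, low control full reaction with DMSO / Times: compound-enzyme preincubation 20 min, reaction 120 min, detection 60 min, 25 °C / Repeats: one replicate per compound / Also added: human ARF1(Δ1-17)-GTP substrate / Measured by: Tracer-displacement fluorescence polarization with EDTA stop, 620/688 nm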
# PAFAH1B2 FP inh = PAFAH1B2 enzyme inhibitors, primary screen, biochemical, fluorescence polarization, human. Platelet-activating factor acetylhydrolase IB subunit alpha2 (Homo sapiens), P68402. recombinant PAFAH1B2, FP-rhodamine activity probe. inhibition, % at 3.39 µM. 1.2% of 340,000 active;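 active = inhibition above the mean of all tested compounds plus 3 SD, cut at about 24% in these data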;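 also: 0% = enzyme with DMSO and 100% = wells lacking PAFAH1B2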
# ASAP1 GAP inh = inhibitors of human ASAP1 ArfGAP activity, primary screen, biochemical, fluorescence polarization; ASAP1-stimulated ARF1 GTP hydrolysis, GDP FP detection; inhibition, % at 16.5 µM; 0.19% of 360,000 active; in the data active = inhibition above about 25%;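 also: 0% = vehicle with enzyme and substrate and 100% = no enzyme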
# ASAP1 inh confirm = ASAP1 GAP activity inhibitors, confirmation, biochemical, fluorescence polarization, human, triplicate; shares compounds with ASAP1 GAP inh; ASAP1-stimulated Arf1 GTPase, GDP fluorescence polarization; inhibition, % at 16.5 µM; 37% of 620 active; AID 624431, 2012;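 active = mean inhibition over triplicates exceeds the hit threshold derived for the earlier primary screening run, cut at about 25% in these data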
# The depositor's hits bear a star; . = no result given.
SMILES,PAFAH1B3 inh,PAFAH2 inh,pPAFAH FP inh,ARFGAP1 inh,PAFAH1B2 FP inh,ASAP1 GAP inh,ASAP1 inh confirm
O=C(C[C@@H]1C/C=C\CC[C@H](Cc2ccc(F)cc2)C(=O)OC[C@@H]2CCCN2C1=O)N[C@H](CO)Cc1ccccc1,3.5,10.8,0.0,1.0,9.2,20.4,.
Nc1c(S(=O)(=O)c2cccs2)c2nc3ccccc3nc2n1Cc1ccccc1,1.9,-9.4,5.8,16.4,0.3,26.1*,7.6
Cc1ccc(NC(=O)c2ccc(NCc3ccco3)c([N+](=O)[O-])c2)cc1Cl,1.8,-1.1,2.9,11.2,-1.6,25.6*,28.6*
COc1ccc(OC)c(NC(=O)COC(=O)c2ccc(-n3cnnn3)cc2)c1,10.2,8.0,0.2,10.7,3.8,12.6,.
Cc1nc2nc[nH]n2c(=O)c1NS(C)(=O)=O,-2.2,1.2,5.1,1.1,-0.7,25.8*,3.6
Cc1nc(NC(=O)COC(=O)CCC(=O)c2cccs2)c(Cl)cc1Cl,6.2,3.9,21.1,-6.8,0.2,4.9,.
COc1ccc(CCn2c(C)c(C(C)=O)c3cc(OC(=O)c4ccco4)ccc32)cc1OC,3.1,-1.5,4.9,-7.7,5.5,24.8*,6.3
COc1cc2sc(-c3ccc(S(C)(=O)=O)cc3)c(C#CCO)c2cc1OC,10.4,-6.8,4.0,14.9,0.4,30.2*,8.3
O=C(COC(=O)c1ccc2c(c1)C(=O)N(c1cccc3ncccc13)C2=O)c1ccc(Cl)cc1,0.2,3.3,0.6,4.2,2.0,145.2*,177.2*
Cn1nc(C(=O)NCC2COc3ccccc3O2)c2ccccc2c1=O (stereo not drawn),4.4,-1.8,-0.5,3.7,3.7,5.7,.
CNC(=O)Nc1cccc(-c2cc(-c3c(Cl)cccc3Cl)no2)c1,-5.1,-4.7,12.6,13.8,-4.2,2.8,.
COc1ccc(Nc2ncnc3sc(-c4ccccc4)cc23)cc1OC,31.9*,-31.5,31.8*,3.2,17.7,26.3*,28.1*
Cc1ccccc1S(=O)(=O)N(C)C[C@@H]1OCc2cnnn2CCCC(=O)N([C@@H](C)CO)C[C@H]1C,.,.,.,4.9,.,6.5,.
COc1ccc(C(=O)c2c(C)c3cc(C)ccc3n2CC(O)CN2CCOCC2)cc1 (stereo not drawn),-10.2,2.8,8.6,-8.5,-1.8,25.8*,1.3
CCOC(=O)C1=CCN(S(=O)(=O)c2ccc(Br)cc2)C1c1ccc(Br)cc1 (stereo not drawn),.,.,.,4.0,.,8.1,.
COc1ccc(C(=O)NC(C)c2ccc(-n3ccnc3)cc2)cc1[N+](=O)[O-] (stereo not drawn),-3.2,-11.6,-3.0,-3.9,1.2,25.4*,11.6
O=C(COC(=O)/C=C/c1ccc(Cl)cc1)NC(=O)NCc1ccccc1,-7.4,-17.5,-7.2,9.1,-7.5,-17.8,.
CC(C)[C@H](NS(=O)(=O)c1ccc(F)cc1F)C(=O)N1CCC[C@H]1C(=O)NCCc1ccccc1Cl,.,.,.,-1.2,.,6.1,.
Cc1ccc(S(=O)(=O)NC(Cc2ccccc2)C(=O)NN)cc1 (stereo not drawn),11.9,2.5,-7.6,1.2,8.6,2.8,.
CCN1C=C(Cc2cccs2)C2=C(C1)C(c1cccs1)C(C#N)=C(N)O2 (stereo not drawn),7.7,14.3,19.8,-4.0,-2.5,25.1*,6.7
Cc1ccc2[nH]c(O)c(N=NC(=O)c3ccc(NS(=O)(=O)c4cccs4)cc3)c2c1,10.0,0.2,26.4*,-2.0,25.9*,28.9*,8.7
O=C(Nc1ccc(NC(=S)NC(=O)c2ccco2)cc1)c1ccc(Br)cc1,.,.,.,9.8,.,58.4*,161.2*
CC(=O)NCCn1ccc2ccccc21,3.4,-4.8,-3.4,9.2,2.5,26.9*,6.1
CC(/C=N/NC(=O)c1nnn(-c2nonc2N)c1C(C)C)=C\c1ccccc1,-0.7,-1.2,-5.9,13.7,1.8,28.8*,11.9
Cc1ccc(-c2nc(Nc3cccc(O)c3)c3ccccc3n2)cc1,9.8,-8.7,-2.0,20.2,-3.4,28.9*,19.0
SMILES,PAFAH1B3 inh,PAFAH2 inh,pPAFAH FP inh,ARFGAP1 inh,PAFAH1B2 FP inh,ASAP1 GAP inh,ASAP1 inh confirm
CC1=C/C(=C(/c2cc(C)c(O)c(Br)c2)c2ccccc2S(=O)(=O)O)C=C(Br)C1=O,-24.8,-19.2,-3.9,37.5*,-14.0,40.0*,29.6*
C[C@@H]1CN([C@H](C)CO)C(=O)Cc2cc(NC(=O)Nc3ccccc3)ccc2O[C@@H]1CN(C)C(=O)Nc1ccc2c(c1)OCO2,-2.2,8.8,6.2,13.7,16.4,9.8,.
CN1C(=O)[C@@]2(C3=C(CCCC3=O)OC3=C2C(=O)CC(C)(C)C3)c2ccccc21,.,.,.,7.5,.,-1.3,.
CC1Cc2cc(/C(O)=C3/C(=O)C(=O)N(CCCn4ccnc4)C3c3ccc(Br)cc3)ccc2O1 (stereo not drawn),1.3,4.1,3.7,-0.2,-1.5,-7.5,.
COc1cccc(CNC(=O)[C@H]2CCCN2C(=O)[C@H]2CCCN2C(=O)c2ccccc2)c1,.,.,.,0.5,.,1.2,.
O=C(O/N=C1\CCS(=O)(=O)c2sccc21)c1c(F)cccc1F,-2.0,2.1,8.2,-2.5,5.9,-4.5,.
COc1cccc(/C=N/NC(=O)c2cc3cc([N+](=O)[O-])ccc3s2)c1O,18.3,13.1,22.3,0.3,6.1,41.6*,142.9*
NC(=O)c1ncn([C@@H]2O[C@H](CNC(=O)[C@H](N)CSCc3ccccc3)[C@@H](O)[C@H]2O)n1,9.2,-1.5,.,0.3,3.7,-3.5,.
C=CCn1c(C)cc(-c2csc(NC)n2)c1C,6.7,0.1,.,0.2,0.1,25.7*,5.3
CC(C)n1c(NCc2cc(Cl)ccc2O)nc2ccccc21,-1.9,-3.2,5.1,5.9,3.6,25.7*,13.9
Cc1cccc(Nc2nnc(SCC(=O)Nc3cccnc3Cl)s2)c1,7.0,-2.0,4.7,3.9,3.4,29.7*,2.5
COc1cccc(-n2nnc3c(=O)n(Cc4ccc(Br)cc4)cnc32)c1,-9.6,-1.4,-3.2,-4.5,-6.2,27.5*,34.7*
O=C1CCCN1c1cc(Cl)cc(Cl)c1,0.7,4.4,-2.8,-3.7,2.8,-0.8,.
CC(=O)c1sc2nc(-c3cccs3)ccc2c1N,7.2,5.5,3.8,8.1,8.4,-9.2,.
CC(C)c1ccc(OCC(=O)Nc2ccc(S(=O)(=O)Nc3ccccn3)cc2)cc1,-7.0,-13.3,-4.4,4.2,0.7,24.7*,-3.9
CC(C)NC(=O)c1ccc2c3n(nc2c1)-c1ccc(Cl)cc1CO3,10.1,1.0,4.6,2.6,4.1,31.4*,6.5
